From ChEMBL document CHEMBL1137030, “Synthesis of chiral phosphoantigens and their activity in gamma delta T cell stimulation” (Bioorg Med Chem Lett, 2004)
“And” between values parts separate entries of the source, which are not always exact repeats. Equal entries are not always repeated.

How the values were obtained:
Type in all cases: functional, cell-based
[1] = Proliferation of human (JN.24 cloned) V gamma-2 V delta-2 T cell
In short: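 JN.24 CD4+ clone, 1×10^5 cells/well, stimulated in duplicate or triplicate with half-log dilutions of antigen plus 1×10^5 CP.EBV B cells fixed with 0.05% glutaraldehyde (1:1). Supernatant removed at 18 h, then cultures pulsed with 1 µCi 3H-thymidine and harvested 16–18 h later; mean proliferation gives EC50.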

[2] = TNF-alpha release is determined to know human (JN.24 cloned) V gamma-2 V delta-2 T cell stimulation
In short: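 JN.24 CD4+ clone, 1×10^5 cells/well, cultured in duplicate or triplicate with half-log antigen dilutions and 1×10^5 glutaraldehyde-fixed (0.05%) CP.EBV B cells as APC (1:1). Supernatants collected after 18 h; TNF-α quantified by sandwich ELISA against a TNF-α standard curve; EC50 from dose response.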

[3] = Proliferation of human (12g12 cloned) V gamma-2 V delta-2 T cell
In short: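 Clone 12G12 at 1×10^5 cells/well with 1×10^5 fixed Va2 fibrosarcoma cells as APC (1:1), exposed in duplicate or triplicate to half-log antigen dilutions. After 18 h supernatant removal, 1 µCi 3H-thymidine pulse; harvest 16–18 h later; EC50 from mean proliferation.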

[4] = TNF-alpha release is determined to know human (12g12 cloned) V gamma-2 V delta-2 T cell stimulation
In short: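 12G12 cells (1×10^5/well) cocultured 1:1 with glutaraldehyde-fixed Va2 transformed fibrosarcoma cells as APC and half-log antigen dilutions, in duplicate or triplicate. Supernatant taken at 18 h, TNF-α measured by sandwich ELISA against a standard curve; EC50 from dose response.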

| SMILES | EC50 ([1]; Homo sapiens, T-cell) | EC50 ([2]; Homo sapiens, T-cell) | EC50 ([1]; t-cell) | EC50 ([3]; t-cell) | EC50 ([4]; Homo sapiens, T-cell) | EC50 ([4]; t-cell) | EC50 ([3]; Homo sapiens, T-cell) | EC50 ([2]; t-cell) |
| --- | --- | --- | --- | --- | --- | --- | --- | --- |
| O=P(O)(O)OP(=O)(O)OCC[C@@H]1CO1 | > 100000 nM | > 100000 nM |  |  |  |  |  |  |
| O=P(O)(O)OP(=O)(O)OCC[C@H](O)CBr | 4000 nM | 2000 nM |  |  |  |  |  |  |
| C[C@](O)(CBr)CCOP(=O)(O)OP(=O)(O)O | 170 nM |  | 120 nM and 110 nM and 85 nM | 1.4 nM and 0.5 nM | 5 nM | 4 nM |  |  |
| O=P(O)(O)OP(=O)(O)OCC[C@@H](O)CBr | 1200 nM | 500 nM |  |  |  |  |  |  |
| C[C@@]1(CCOP(=O)(O)OP(=O)(O)O)CO1 |  |  | 1.4 nM and 3.1 nM and 1.3 nM | 1 nM |  | 1.3 nM and 3.7 nM | 1 nM |  |
| C[C@@](O)(CBr)CCOP(=O)(O)OP(=O)(O)O |  |  |  | 0.8 nM | 9 nM | 8 nM | 0.9 nM |  |
| CC1(CCOP(=O)(O)OP(=O)(O)O)CO1 (single isomer, unassigned) |  |  |  | 0.6 nM |  | 8 nM and 3 nM | 0.5 nM | 2900 nM and 350 nM and 1100 nM |
| O=P(O)(O)OP(=O)(O)OCC[C@H]1CO1 | > 100000 nM | > 100000 nM |  |  |  |  |  |  |
